Results as given in ChEMBL document CHEMBL3616437, “Thiazole compounds with activity against Cryptococcus gattii and Cryptococcus neoformans in vitro” (Eur J Med Chem, 2015).
≈ marks a conversion by molar mass, not a printed value.

How the values were obtained:
[1] = test system: Cryptococcus neoformans; assay: Antifungal activity against Cryptococcus neoformans ATCC 24067 after 48 to 72 hrs by broth microdilution method; format: functional
How it was run: (§1)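 CLSI M27-A3 broth microdilution. Isolates subcultured twice on SDA, 48 h at 35°C. Saline suspension adjusted to 70% transmittance at 530 nm, then diluted to 1-5 x10^3 cells/mL in RPMI with L-glutamine, 0.165 M MOPS, pH 7.0. Compounds in DMSO, tested at […]. 35°C for 48-72 h. MIC read visually as the lowest concentration giving an optically clear well.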

[2] = test system: Vero; assay: Cytotoxicity against African green monkey Vero cells assessed as cell viability measured after 48 hrs by MTT assay; format: cell-based; settings: Chlorocebus sabaeus
How it was run: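 VERO cells in D-MEM with 5% FBS, used up to 20 passages. Seeded 1 x 10^4 cells/well, pre-incubated 24 h at 37°C. Exposed 48 h at 37°C, 5% CO2, to eight nonserial dilutions from 100 to 0.0128 µM, with 0.5% DMSO control. MTT reduction read-out, corrected for background and blank. IC50 reported as median with 95% CI. Triplicate, two independent experiments.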

[3] = Cytotoxicity against C57BL/6 mouse peritoneal macrophages assessed as cell viability measured after 48 hrs by MTT assay; format: cell-based; settings: C57BL/6, Peritoneal macrophage cell
How it was run: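 Thioglycollate-elicited peritoneal macrophages from male C57BL/6 mice, 6–8 weeks old, in RPMI with 10% FBS. Seeded 1 x 10^5 cells/well, pre-incubated 24 h at 37°C. Exposed 48 h at 37°C, 5% CO2, to eight nonserial dilutions from 100 to 0.0128 µM, with 0.5% DMSO control. MTT read-out, % inhibition versus DMSO control. IC50 reported as median with 95% CI. Triplicate, two independent experiments.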

[4] = Selectivity index, ratio of IC50 for African green monkey Vero cells to MIC for Cryptococcus neoformans ATCC 24067; format: toxicity, cell-based
[5] = Selectivity index, ratio of IC50 for C57BL/6 mouse peritoneal macrophages to MIC for Cryptococcus neoformans ATCC 24067
How it was run: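 SI = IC50/MIC. Thioglycollate-elicited peritoneal macrophages from C57BL/6 mice are seeded at 1 x 10^5/well. They are exposed for 48 h at 37°C to eight concentrations from 100 to 0.0128 µM. Viability read by MTT versus 0.5% DMSO control, triplicate in two experiments.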

[6] = test system: Cryptococcus bacillisporus; assay: Antifungal activity against Cryptococcus gattii ATCC 32608 after 48 to 72 hrs by broth microdilution method; format: functional
How it was run: (§2)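 CLSI M27-A3 broth microdilution in RPMI with L-glutamine, buffered to pH 7.0 with 0.165 M MOPS. Colonies grown twice on SDA, 48 h at 35°C. Inoculum set to 70% transmittance at 530 nm, then diluted to 1-5 x10^3 cells/mL. Test agents dissolved in DMSO, serially diluted, tested at 0.1 to 62.5 µM. Plates held at 35°C for 48-72 h. MIC is the lowest concentration giving an optically clear well, read visually against drug-free growth controls.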

[7] = test system: Cryptococcus gattii species complex; assay: Antifungal activity against Cryptococcus gattii 23/10993 after 48 to 72 hrs by broth microdilution method; format: functional, Cryptococcus bacillisporus; how it was run: as §2
[8] = test system: Cryptococcus gattii species complex; assay: Antifungal activity against Cryptococcus gattii L28/02 after 48 to 72 hrs by broth microdilution method; format: functional, Cryptococcus bacillisporus; how it was run: as §2
[9] = test system: Cryptococcus gattii species complex; assay: Antifungal activity against Cryptococcus gattii 547/OTTI-97-PI-10 after 48 to 72 hrs by broth microdilution method; format: functional, Cryptococcus bacillisporus; how it was run: as §2
[10] = test system: Cryptococcus gattii species complex; assay: Antifungal activity against Cryptococcus gattii 135L/03 after 48 to 72 hrs by broth microdilution method; format: functional, Cryptococcus bacillisporus; how it was run: as §2
[11] = test system: Cryptococcus gattii species complex; assay: Antifungal activity against Cryptococcus gattii 196L/03 after 48 to 72 hrs by broth microdilution method; format: functional, Cryptococcus bacillisporus; how it was run: as §2
[12] = test system: Cryptococcus gattii species complex; assay: Antifungal activity against Cryptococcus gattii L27/01 after 48 to 72 hrs by broth microdilution method; format: functional, Cryptococcus bacillisporus; how it was run: as §2
[13] = test system: Cryptococcus gattii species complex; assay: Antifungal activity against Cryptococcus gattii ICB181 after 48 to 72 hrs by broth microdilution method; format: functional, Cryptococcus bacillisporus; how it was run: as §2
[14] = test system: Cryptococcus gattii species complex; assay: Antifungal activity against Cryptococcus gattii L24/01 after 48 to 72 hrs by broth microdilution method; format: functional, Cryptococcus bacillisporus; how it was run: as §2
[15] = test system: Cryptococcus gattii species complex; assay: Antifungal activity against Cryptococcus gattii LMM818 after 48 to 72 hrs by broth microdilution method; format: functional, Cryptococcus bacillisporus; how it was run: as §2
[16] = test system: Cryptococcus gattii species complex; assay: Antifungal activity against Cryptococcus gattii 1913ER after 48 to 72 hrs by broth microdilution method; format: functional, Cryptococcus bacillisporus; how it was run: as §2
[17] = test system: Cryptococcus neoformans; assay: Antifungal activity against Cryptococcus neoformans ATCC 28957 after 48 to 72 hrs by broth microdilution method; format: functional; how it was run: as §1
[18] = test system: Cryptococcus neoformans; assay: Antifungal activity against Cryptococcus neoformans ATCC 62066 after 48 to 72 hrs by broth microdilution method; format: functional
[19] = test system: Cryptococcus neoformans; assay: Antifungal activity against Cryptococcus neoformans CN31 after 48 to 72 hrs by broth microdilution method; format: functional; how it was run: as §1
[20] = test system: Cryptococcus neoformans; assay: Antifungal activity against Cryptococcus neoformans 96806 after 48 to 72 hrs by broth microdilution method; format: functional; how it was run: as §1
[21] = test system: Cryptococcus neoformans; assay: Antifungal activity against Cryptococcus neoformans 5396 after 48 to 72 hrs by broth microdilution method; format: functional; how it was run: as §1
[22] = test system: Cryptococcus neoformans; assay: Antifungal activity against Cryptococcus neoformans LMM820 after 48 to 72 hrs by broth microdilution method; format: functional; how it was run: as §1
[23] = test system: Cryptococcus neoformans; assay: Antifungal activity against Cryptococcus neoformans F10 after 48 to 72 hrs by broth microdilution method; format: functional; how it was run: as §1
[24] = test system: Cryptococcus neoformans; assay: Antifungal activity against Cryptococcus neoformans 28JF after 48 to 72 hrs by broth microdilution method; format: functional; how it was run: as §1
[25] = test system: Cryptococcus neoformans; assay: Antifungal activity against Cryptococcus neoformans VM-MCMMPI after 48 to 72 hrs by broth microdilution method; format: functional; how it was run: as §1
[26] = test system: Cryptococcus neoformans; assay: Antifungal activity against Cryptococcus neoformans 27JF after 48 to 72 hrs by broth microdilution method; format: functional; how it was run: as §1
[27] = test system: Cryptococcus neoformans; assay: Antifungal activity against Cryptococcus neoformans WP after 48 to 72 hrs by broth microdilution method; format: functional; how it was run: as §1

C[C@@H]1[C@H](O)[C@@H](C)/C=C/C=C/C=C/C=C/C=C/C=C/C=C/[C@H](O[C@@H]2O[C@H](C)[C@@H](O)[C@H](N)[C@@H]2O)C[C@@H]2O[C@](O)(C[C@@H](O)C[C@@H](O)[C@H](O)CC[C@@H](O)C[C@@H](O)CC(=O)O[C@H]1C)C[C@H](O)[C@H]2C(=O)O [AMPHOTERICIN B]
MIC [1]: 0.09 µM (≈ 0.0832 µg/mL) | IC50 [2]: > 100 µM | IC50 [3]: 53.4 µM | selectivity ratio [4]: 206 | Ratio [5]: 109.81 | MFC [6]: 0.9 µM (≈ 0.832 µg/mL) | MIC [6]: 0.14 µM (≈ 0.129 µg/mL) | MFC [7]: 0.1 µM (≈ 0.0924 µg/mL) | MIC [7]: 0.08 µM (≈ 0.0739 µg/mL) | MFC [8]: 0.1 µM (≈ 0.0924 µg/mL) | MIC [8]: 0.08 µM (≈ 0.0739 µg/mL) | MFC [9]: 0.1 µM (≈ 0.0924 µg/mL) | MIC [9]: 0.04 µM (≈ 0.037 µg/mL) | MFC [10]: 0.5 µM (≈ 0.462 µg/mL) | MIC [10]: 0.14 µM (≈ 0.129 µg/mL) | MFC [11]: 0.2 µM (≈ 0.185 µg/mL) | MIC [11]: 0.04 µM (≈ 0.037 µg/mL) | MFC [12]: 0.1 µM (≈ 0.0924 µg/mL) | MIC [12]: 0.08 µM (≈ 0.0739 µg/mL) | MFC [13]: 0.9 µM (≈ 0.832 µg/mL) | MIC [13]: 0.12 µM (≈ 0.111 µg/mL) | MFC [14]: 0.1 µM (≈ 0.0924 µg/mL) | MIC [14]: 0.04 µM (≈ 0.037 µg/mL) | MFC [15]: 0.2 µM (≈ 0.185 µg/mL) | MIC [15]: 0.14 µM (≈ 0.129 µg/mL) | MFC [16]: 0.1 µM (≈ 0.0924 µg/mL) | MIC [16]: 0.08 µM (≈ 0.0739 µg/mL) | MFC [17]: 0.22 µM (≈ 0.203 µg/mL) | MIC [17]: 0.04 µM (≈ 0.037 µg/mL) | MFC [18]: 0.22 µM (≈ 0.203 µg/mL) | MIC [18]: 0.03 µM (≈ 0.0277 µg/mL) | MFC [19]: 0.45 µM (≈ 0.416 µg/mL) | MIC [19]: 0.08 µM (≈ 0.0739 µg/mL) | MFC [20]: 0.45 µM (≈ 0.416 µg/mL) | MIC [20]: 0.09 µM (≈ 0.0832 µg/mL) | MFC [21]: 0.11 µM (≈ 0.102 µg/mL) | MIC [21]: 0.06 µM (≈ 0.0554 µg/mL) | MFC [22]: 0.22 µM (≈ 0.203 µg/mL) | MIC [22]: 0.06 µM (≈ 0.0554 µg/mL) | MFC [23]: 0.11 µM (≈ 0.102 µg/mL) | MIC [23]: 0.06 µM (≈ 0.0554 µg/mL) | MFC [24]: 0.22 µM (≈ 0.203 µg/mL) | MIC [24]: 0.11 µM (≈ 0.102 µg/mL) | MFC [25]: 0.22 µM (≈ 0.203 µg/mL) | MIC [25]: 0.07 µM (≈ 0.0647 µg/mL) | MFC [26]: 0.45 µM (≈ 0.416 µg/mL) | MIC [26]: 0.07 µM (≈ 0.0647 µg/mL) | MFC [27]: 0.22 µM (≈ 0.203 µg/mL) | MIC [27]: 0.09 µM (≈ 0.0832 µg/mL)

OC(Cn1cncn1)(Cn1cncn1)c1ccc(F)cc1F [FLUCONAZOLE]
MIC [1]: 7.8 µM (≈ 2.39 µg/mL) | IC50 [2]: > 100 µM | IC50 [3]: > 100 µM | selectivity ratio [4]: 15.7 | Ratio [5]: 15.74 | MFC [6]: 62.5 µM (≈ 19.1 µg/mL) | MIC [6]: 13 µM (≈ 3.98 µg/mL) | MFC [7]: > 62.5 µM | MIC [7]: 13 µM (≈ 3.98 µg/mL) | MFC [8]: > 62.5 µM | MIC [8]: 26 µM (≈ 7.96 µg/mL) | MFC [9]: > 62.5 µM | MIC [9]: 13 µM (≈ 3.98 µg/mL) | MFC [10]: 31.3 µM (≈ 9.59 µg/mL) | MIC [10]: 7.8 µM (≈ 2.39 µg/mL) | MFC [11]: > 62.5 µM | MIC [11]: 26 µM (≈ 7.96 µg/mL) | MFC [12]: > 62.5 µM | MIC [12]: 41.7 µM (≈ 12.8 µg/mL) | MFC [13]: 62.5 µM (≈ 19.1 µg/mL) | MIC [13]: 10.4 µM (≈ 3.19 µg/mL) | MFC [14]: > 62.5 µM | MIC [14]: 13 µM (≈ 3.98 µg/mL) | MFC [15]: > 62.5 µM | MIC [15]: 20.8 µM (≈ 6.37 µg/mL) | MFC [16]: > 62.5 µM | MIC [16]: 13 µM (≈ 3.98 µg/mL) | MFC [17]: 62.5 µM (≈ 19.1 µg/mL) | MIC [17]: 3.2 µM (≈ 0.98 µg/mL) | MFC [18]: > 62.5 µM | MIC [18]: 13 µM (≈ 3.98 µg/mL) | MFC [19]: 31.2 µM (≈ 9.57 µg/mL) | MIC [19]: 6.5 µM (≈ 1.99 µg/mL) | MFC [20]: > 62.5 µM | MIC [20]: 31.2 µM (≈ 9.56 µg/mL) | MFC [21]: 62.5 µM (≈ 19.1 µg/mL) | MIC [21]: 23.4 µM (≈ 7.17 µg/mL) | MFC [22]: 62.5 µM (≈ 19.1 µg/mL) | MIC [22]: 13 µM (≈ 3.98 µg/mL) | MFC [23]: > 62.5 µM | MIC [23]: 10.4 µM (≈ 3.19 µg/mL) | MFC [24]: > 62.6 µM | MIC [24]: 7.8 µM (≈ 2.39 µg/mL) | MFC [25]: 15.6 µM (≈ 4.78 µg/mL) | MIC [25]: 11.7 µM (≈ 3.58 µg/mL) | MFC [26]: > 62.5 µM | MIC [26]: 10.4 µM (≈ 3.19 µg/mL) | MFC [27]: > 62.5 µM | MIC [27]: 15.6 µM (≈ 4.78 µg/mL)
